ChEMBL document CHEMBL1137243, “Design, synthesis, and antifungal activities in vitro of novel tetrahydroisoquinoline compounds based on the structure of lanosterol 14alpha-demethylase (CYP51) of fungi” (2006)
≈ marks a conversion by molar mass, not a printed value.

Experiments:
Assay type in all cases: functional
[1] = system: Cryptococcus neoformans; assay: Antifungal activity against Cryptococcus neoformans after 72 hrs
Method in brief: (§1)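 Broth serial-dilution MIC in 96-well plates per NCCLS recommendations. Medium: RPMI 1640 buffered with 0.165 M MOPS. Strains were from ATCC or clinical isolates. Compounds were dissolved in DMSO and serially diluted in growth medium. Yeasts were incubated at 35 °C, read at 24 h for Candida and 72 h for C. neoformans. MIC is the lowest concentration giving ≥80% growth inhibition versus control (turbidity).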

[2] = system: Aspergillus fumigatus; assay: Antifungal activity against Aspergillus fumigatus after 7 days; conditions: 168 h
Method in brief: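 Filamentous-fungus MIC was determined by serial dilution in 96-well plates per NCCLS, using RPMI 1640 buffered with 0.165 M MOPS. Strains were ATCC or clinical isolates. Compounds in DMSO were diluted in growth medium. Growth was read at 7 days. MIC is the lowest concentration producing ≥80% inhibition of turbidity compared with control.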

[3] = system: Microsporum canis; assay: Antifungal activity against Microsporum canis after 7 days; conditions: 168 h
Method in brief: (§2)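 Dermatophytes were tested by NCCLS-based broth serial dilution in 96-well plates. Medium: RPMI 1640 with 0.165 M MOPS. Isolates were from ATCC or clinical sources. Compounds in DMSO were serially diluted in medium. Incubation was at 28 °C with the read at 7 days. MIC is the lowest concentration giving ≥80% turbidity reduction relative to the growth control.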

[4] = system: Trichophyton rubrum; assay: Antifungal activity against Trichophyton rubrum after 7 days; conditions: 168 h; method in brief: as §2
[5] = system: Candida parapsilosis; assay: Antifungal activity against Candida parapsilosis after 24 hrs; conditions: Lodderomyces parapsilosis; method in brief: as §1
[6] = system: Candida albicans; assay: Antifungal activity against Candida albicans after 24 hrs; method in brief: as §1

Structure (SMILES) | MIC80 [1] [µg/mL] | MIC80 [2] [µg/mL] | MIC80 [3] [µg/mL] | MIC80 [4] [µg/mL] | MIC80 [5] [µg/mL] | MIC80 [6] [µg/mL]
CCCCCCCCCCN1CCc2cc(O)c(O)cc2C1 | 3.12 (≈ 10.2 µM) | 50 (≈ 164 µM) | 12.5 (≈ 40.9 µM) | 3.12 (≈ 10.2 µM) | 12.5 (≈ 40.9 µM) | 100 (≈ 327 µM)
CCCCCCCCCCCCN1CCc2cc(O)c(O)cc2C1 | 6.25 (≈ 18.7 µM) | 50 (≈ 150 µM) | 12.5 (≈ 37.5 µM) | 12.5 (≈ 37.5 µM) | 50 (≈ 150 µM) | 50 (≈ 150 µM)
CCCCCCCCCCCCCCCCN1CCc2cc(O)c(O)cc2C1 | 100 (≈ 257 µM) | 200 (≈ 513 µM) | > 200 | 200 (≈ 513 µM) | 100 (≈ 257 µM) | > 200
CCCCCCCCN1CCc2cc(O)c(O)cc2C1 | 100 (≈ 360 µM) | > 200 | 50 (≈ 180 µM) | 50 (≈ 180 µM) | 100 (≈ 360 µM) | > 200
CCCCCCN1CCc2cc(O)c(O)cc2C1 | 100 (≈ 401 µM) | > 200 | > 200 | > 200 | 100 (≈ 401 µM) | > 200
CCCCCN1CCc2cc(O)c(O)cc2C1 | 100 (≈ 425 µM) | > 200 | > 200 | > 200 | 100 (≈ 425 µM) | > 200
CCCCCCCN1CCc2cc(O)c(O)cc2C1 | 100 (≈ 380 µM) | > 200 | > 200 | > 200 | 100 (≈ 380 µM) | > 200
CCCCCCCCCCCCCCN1CCc2cc(O)c(O)cc2C1 | 6.25 (≈ 17.3 µM) | > 200 | 12.5 (≈ 34.6 µM) | 25 (≈ 69.1 µM) | 50 (≈ 138 µM) | 50 (≈ 138 µM)
CCCCCCCCCN1CCc2cc(O)c(O)cc2C1 | 25 (≈ 85.8 µM) | 200 (≈ 686 µM) | 50 (≈ 172 µM) | 12.5 (≈ 42.9 µM) | 25 (≈ 85.8 µM) | 200 (≈ 686 µM)
OC(Cn1cncn1)(Cn1cncn1)c1ccc(F)cc1F [FLUCONAZOLE] | 6.25 (≈ 20.4 µM) | > 200 | 100 (≈ 327 µM) | 25 (≈ 81.6 µM) | 50 (≈ 163 µM) | 1.56 (≈ 5.1 µM)
